KCNK9 block = KCNK9 potassium channel inhibitors, primary screen, HEK293 cells, thallium flux; Potassium channel subfamily K member 9 (Homo sapiens), Q9NPC2; FluxOR thallium flux fluorescence; stronger effect = lower value; B-score at 10 µM; hit rate 1.2% among 310,000; AID 488922, 2010;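 active means ratio B-score over 3 SD below the library mean, with starting fluorescence within 5 SD of its mean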;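 further: negative B-score means less thallium flux so channel inhibition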
Kir21 block = inhibitors of mouse Kir2.1 inward-rectifier potassium channel. Inward rectifier potassium channel 2 (Mus musculus), P35561. HEK293-Kir2.1, FluxOR thallium flux fluorescence; stronger effect = lower value. B-score at 10 µM. hit rate 0.85% among 310,000. AID 1672, 2009;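 active means fluorescence ratio B-score at or below minus 3 SD of library scores, with starting-brightness B-score within 2 SD, cut at about -4.2 in these data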;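 further: channel flux triggered by added potassium and thallium sulfate stimulus; B-score of peak minus minimum fluorescence over baseline after thallium stimulus; more negative B-score means stronger Kir2.1 block with less thallium influx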
hERG protect = hERG rescue from dofetilide block, primary screen, cell-based, CHO-hERG, FluxOR thallium flux, dofetilide IC70; Voltage-gated inwardly rectifying potassium channel KCNH2 (Homo sapiens), Q12809; dofetilide IC70 present; activation (rescue from dofetilide block), less the hit threshold, % at 10 µM; hit rate 0.51% among 310,000;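 active means activation above the mean of controls blocked by dofetilide plus 5 SD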;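 further: thallium influx through hERG after potassium depolarization seen as dye fluorescence rise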
KCNQ1 act = potentiators or activators of KCNQ1 channel, primary screen, cell-based, thallium flux, high-throughput | hit rate 0.35% among 310,000 | CHO-K1 KCNQ1, thallium flux FluxOR fluorescence; stronger effect = higher value | B-score at 10 µM | AID 2648, 2010 | Potassium voltage-gated channel subfamily KQT member 1 (Homo sapiens), P51787;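 active means fluorescence ratio B-score, a plate-corrected score, at least three library SD, with initial intensity B-score within 5 SD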
Target sequence (P51787 whole entry, looked up): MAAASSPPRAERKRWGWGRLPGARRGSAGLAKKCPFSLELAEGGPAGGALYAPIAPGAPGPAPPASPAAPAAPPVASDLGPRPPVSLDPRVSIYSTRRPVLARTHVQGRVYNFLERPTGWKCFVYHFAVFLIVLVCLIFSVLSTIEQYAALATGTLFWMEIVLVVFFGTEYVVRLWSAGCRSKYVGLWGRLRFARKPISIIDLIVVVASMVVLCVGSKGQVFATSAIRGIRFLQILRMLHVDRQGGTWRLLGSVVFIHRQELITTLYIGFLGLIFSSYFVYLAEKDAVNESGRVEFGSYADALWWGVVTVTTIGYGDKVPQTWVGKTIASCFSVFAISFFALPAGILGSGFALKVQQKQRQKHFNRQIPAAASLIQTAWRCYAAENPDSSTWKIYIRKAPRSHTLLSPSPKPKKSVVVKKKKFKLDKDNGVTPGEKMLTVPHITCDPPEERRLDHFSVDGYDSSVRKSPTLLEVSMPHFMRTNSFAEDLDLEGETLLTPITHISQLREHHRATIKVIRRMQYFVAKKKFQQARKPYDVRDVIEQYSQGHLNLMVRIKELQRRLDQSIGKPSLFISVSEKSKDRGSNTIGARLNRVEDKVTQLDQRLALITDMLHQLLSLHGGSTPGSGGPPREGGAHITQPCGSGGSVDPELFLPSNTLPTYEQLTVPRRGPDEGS
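Assay system: CHO-K1 cells stably expressing KCNQ1; Medium: assay buffer with matched DMSO; Also added: K+/Tl+ depolarizing stimulus; Dosing: single dose; Timing: dye 90 min, compound 20 min, room temperature; Measured by: kinetic FluxOR thallium fluorescence, 10-s 1-Hz baseline, 110-s post-stimulus read; Read-out: peak-minus-minimum fluorescence over initial fluorescence, negative-control normalized, B-scored.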
KCNQ1 inh = inhibitors of human KCNQ1 channel, primary screen, cell-based, thallium flux, high-throughput; AID 2642, 2010; B-score at 10 µM; CHO-K1 KCNQ1, FluxOR thallium flux fluorescence; stronger effect = higher value; Potassium voltage-gated channel subfamily KQT member 1 (Homo sapiens), P51787; hit rate 1.3% among 310,000;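 active means compounds whose thallium flux B-score, printed positive for inhibition, exceeds three library SD while starting fluorescence stays within three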;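 further: channel opened by potassium depolarization with thallium stimulus after 20 min compound exposure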
KCNK3 block = human KCNK3 channel inhibitors, primary screen, CHO cells, FluxOR thallium flux, B-score | FluxOR fluorescence; stronger effect = lower value | hit rate 0.84% among 340,000 | B-score at 10 µM | Potassium channel subfamily K member 3 (Homo sapiens), O14649;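 active means B-score under library mean minus 4 SD, starting fluorescence ratio at most library mean plus 5 SD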;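 further: more negative B-score means stronger inhibition of thallium flux through KCNK3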
KCNK3 confirm = retest of human KCNK3 channel inhibitors, confirmation, CHO cells, FluxOR thallium flux, triplicate | shares compounds with KCNK3 block | FluxOR fluorescence; 0% buffer, 100% carvedilol maximal block | ratio percent of control, % at 10 µM | hit rate 99% among 2,400 | AID 651638, 2012;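 active means ratio percent of control, averaged over triplicates, above buffer control mean plus 5 SD, cut at about 64% in these data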;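 further: ratio is the fluorescence rise from min to max over baseline after thallium stimulus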
KCNK3 noninduced = thallium flux inhibition in non-induced cells, primary screen, counter-screen for KCNK3 inhibitor project, cell-based, non-induced KCNK3 line, FluxOR thallium, triplicate; thallium flux ratio (lower = more inhibition) at 10 µM; shares compounds with KCNK3 block; hit rate 40% among 2,400; non-induced KCNK3 parental cells; stronger effect = lower value;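 active means thallium flux ratio, averaged over three wells, more than 5 SD below the buffer control mean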;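 further: host cells are CHO cells without KCNK3 induction; ratio is peak minus trough fluorescence over baseline then normalized to buffer controls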
The depositor's hits bear a star; i = inactive; . = not tested or not shown. This is a sample that favours compounds with a hit; in the whole collection about 3.8% have one here.

SMILES	KCNK9 block	Kir21 block	hERG protect	KCNQ1 act	KCNQ1 inh	KCNK3 block	KCNK3 confirm	KCNK3 noninduced
CCOC(=O)N1CCC2(CC1)CC(=O)c1c(ccc3oc(C(=O)O)c(C)c13)O2	i	0.39	-17	i	i	-15*	0	i
CCOc1ccc(Br)cc1CN(CC)CC	i	-1.6	-6	i	i	i	.	.
Cc1ccc(-c2csc3ncnc(NS(=O)(=O)c4ccc(Cl)cc4)c23)cc1	i	0.95	-4	i	i	i	.	.
COc1ccc(C)cc1NC(=O)CCS(=O)(=O)c1cc2c(cc1Cl)NC(=O)CO2	i	-0.05	-16	i	i	i	.	.
Cc1ccc(N(CC(=O)NCCSc2nc3ccccc3s2)S(=O)(=O)c2ccccc2)c(C)c1	i	0.02	-11	i	i	i	.	.
COc1ccccc1C(=O)Nc1cccc(NC(=O)c2ccccc2OC)n1	i	0.37	-8	i	i	-11*	113*	i
O=C(NNC(=O)c1cc(-c2ccccc2)nc2ccccc12)Nc1cccc(Cl)c1	i	1.2	-22	i	13*	-9.9*	115*	i
CCOC(=O)Nc1cccc(NC(=O)c2ccccc2F)c1	i	1.8	-10	i	i	-8.8*	100*	i
COC(=O)C[C@H]1c2cc(C(F)(F)F)ccc2S(=O)(=O)N1Cc1ccccc1	i	-0.5	-11	i	i	i	.	.
Cc1c(Nc2cc(Cl)c3nonc3c2[N+](=O)[O-])c(=O)n(-c2ccccc2)n1C	.	.	.	.	.	-18*	145*	0.096*
Cc1cc(C)c2c(CN3CCC(C)CC3)cc(=O)oc2c1C	i	0.96	-4	i	i	-12*	103*	i
O=C(COc1ccc(Br)cc1)NCCCNC(=O)c1cccnc1	i	0.83	-8	i	i	i	.	.
Cc1cc(-c2cc(C(=O)NCc3ccccc3)on2)nc(NCC2CC2)n1	i	0.1	-3	i	i	i	.	.
CCOC(=O)c1c(N)sc2c1CCSC2	i	-0.31	-8	i	i	-9.6*	72*	i
COc1ccc(-n2c(Cc3ccccc3)nnc2SCC(=O)N2CCCc3ccccc32)cc1	i	-2.9	-3	i	i	-12*	87*	i
O=C(Nc1ccc(Nc2ccncc2)cc1)c1ccc([N+](=O)[O-])cc1	i	-0.4	-15	i	i	i	.	.
CC(C)(CNC(=S)NCCc1ccccc1)CNC(=S)NCCc1ccccc1	i	1.8	-19	i	14*	-9.4*	116*	0.1*
CC(C)Nc1nc(Oc2ccc(=O)n(-c3ccccc3)n2)nc(N(C)C)n1	i	1	-9	i	i	i	.	.
COc1ccc(N2CCN(C(=O)CSc3nc(C)cs3)CC2)cc1	i	0.76	-10	i	i	i	.	.
Cc1cc(NC(=O)c2cc(C(C)C)on2)nn1Cc1ccc(Cl)cc1	i	-0.41	-11	i	i	-9.5*	105*	i
Cc1c(N2CCCC2)cc2c(c1NC(=O)c1ccccc1Cl)C(C)(C)CC2(C)C	i	0.81	-9	i	i	-9.3*	114*	0.13*
CC1CCN(c2ccccc2NC(=O)c2ccc(Br)o2)CC1	-8*	-1.4	-10	i	i	-9*	126*	0.15*
NC(=O)CC(NC(=O)c1ccccc1)c1ccc(NC2CCCCCCC2)c([N+](=O)[O-])c1 (centres undefined)	i	-0.25	-3	i	i	i	.	.
Cc1ccc(-n2c(C)cc(/C=N/Nc3ccc([N+](=O)[O-])cn3)c2C)cc1	i	-0.22	-3	i	i	-13*	0	i
COC(=O)C1=C(C)NC(C)=C(C(=O)OC)C1c1ccc(-c2cccc(Cl)c2Cl)o1	i	0.52	-7	i	i	i	.	.
SMILES	KCNK9 block	Kir21 block	hERG protect	KCNQ1 act	KCNQ1 inh	KCNK3 block	KCNK3 confirm	KCNK3 noninduced
Cc1cccc(C(=O)N2CCCC(N3CCN(c4ccccc4F)CC3)C2)n1 (centres undefined)	i	-0.04	-10	i	i	i	.	.
Cc1occc1C(=O)NNC(=O)c1ccc(S(=O)(=O)N(C)C)cc1	.	.	.	.	.	i	.	.
O=C(c1cc(-c2ccccc2)nc2ccccc12)N1CCOCC1	i	-1.2	-1	i	i	i	.	.
O=C(NCc1ccncc1)Nc1ccccc1F	i	2.5	-11	i	i	i	.	.
COc1ccc(Nc2ccc(Cl)nn2)cc1	i	1	-5	i	i	i	.	.
COCC1CCN(C(=O)c2cc(COc3ccc(F)cc3F)on2)C1 (centres undefined)	i	0.45	1	i	i	i	.	.
Cc1nn2c(NCCCn3ccnc3)cc(C(C)C)nc2c1-c1ccccc1	i	-5*	-19	i	i	-12*	115*	0.14*
O=C(CSc1ccc(Cl)cc1)N1CCN(c2c(Cl)cccc2[N+](=O)[O-])CC1	i	0.18	-9	i	i	-9.9*	117*	0.14*
OC1(c2cccc(C(F)(F)F)c2)CCN(c2ncnc3c2[nH]c2ccc(F)cc23)CC1	.	.	.	.	.	-12*	132*	i
COC(=O)c1cc2c([nH]c1=O)CCCC2=O	.	.	.	.	.	i	.	.
CC(=O)NC(Cc1ccccc1)C(=O)Oc1ccc2ccccc2c1 (centres undefined)	.	.	.	.	.	i	.	.
COc1ccc(NC(=O)CN2CCN(c3ccccc3C)CC2)cc1	i	0.86	-4	i	i	i	.	.
Cn1c(N)c(C(=O)c2ccc(Cl)cc2)c(=O)n(C)c1=O	i	2.1	-5	i	i	i	.	.
Cc1cc2oc(=O)cc(CN(C)Cc3cccc(F)c3)c2cc1C	i	0.07	-8	i	i	-8.7*	112*	i

Screens: PubChem BioAssay, Johns Hopkins Ion Channel Center
